Experimental data as given in article PMC3831659 (European journal of medicinal chemistry, 2013).

Key:
[1] = test system: Vero cells; experiment: Cytotoxicity for Vero cells; type: cell-based
[2] = test system: Toxoplasma gondii (tachyzoites); experiment: T. gondii tachyzoites growth assay; type: cell-based; conditions: tachyzoites expressing red fluorescent protein in hTERT cells
Procedure, shortened: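 hTERT host cells grown in high-glucose DMEM with 1% fetal bovine serum, 2 mM glutamine and 1 mM pyruvate at 37 °C in humid 5% CO2. They were inoculated with 4 × 10⁴ RFP-expressing tachyzoites/well in the same medium. Plates were incubated at 37 °C and read daily through covered lids, bottom fluorescence ex 544/em 590 nm. EC50 was fitted as I = Imax·C/(EC50 + C), with Imax = 100%.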

[3] = test system: epimastigotes (EP strain); conditions: ergosterol and its 24-ethyl analogue; cited from earlier work
[4] = test system: T. cruzi (amastigotes); conditions: clinically more relevant form of T. cruzi; cited from earlier work
[5] = test system: Trypanosoma cruzi; conditions: protection not as efficient as ketoconazole (positive control); cited from earlier work

Q: For `O=[N+]([O-])c1cccc(Oc2ccc(OCCOC3CCCCO3)cc2)c1` (stereo not drawn) [Compound 10, 4-(3-Nitrophenoxy)phenoxyethyl Tetrahydro-2H-pyran-2-yl Ether], which “Cytotoxicity on Vero cells ED50” value ([1]; Alamar Blue assay) is on record?
A: > 50 µM

Q: With `N#CSCCOc1ccc(Oc2cccc([N+](=O)[O-])c2)cc1` [Compound 13, 4-(3-Nitrophenoxy)phenoxyethyl Thiocyanate] as the compound, how does the “Cytotoxicity on Vero cells ED50” value ([1]; Alamar Blue assay) read?
A: > 50 µM

Q: For `COc1ccc(Oc2ccc(OCCSC#N)cc2)cc1` [Compound 21, 4-(4-Methoxyphenoxy)phenoxyethyl Thiocyanate], which “Cytotoxicity on Vero cells ED50” value ([1]; Alamar Blue assay) is on record?
A: > 100 µM

Q: Which results are given for `COc1cccc(Oc2ccc(OCCSC#N)cc2)c1` [Compound 22, 4-(3-Methoxyphenoxy)phenoxyethyl Thiocyanate]?
A: Cytotoxicity on Vero cells ED50 ([1]; Alamar Blue assay): > 50 µM; Toxoplasma gondii (tachyzoites) ED50 [2]: 6.7 ± 3.1 µM

Q: Which “Cytotoxicity on Vero cells ED50” value ([1]; Alamar Blue assay) does the source give for `c1cncc(Oc2ccc(OCCOC3CCCCO3)cc2)c1` (stereo not drawn) [Compound 25, 4-(Pyridin-3-yloxy)phenoxyethyl Tetrahydro-2H-pyran-2-yl Ether] here?
A: > 50 µM

Q: What about the “Toxoplasma gondii (tachyzoites) ED50” value [2] of the same compound?
A: vanishing antiparasitic activity

Q: With `N#CSCCOc1ccc(Oc2cccnc2)cc1` [Compound 28, 4-(Pyridin-3-yloxy)phenoxyethyl Thiocyanate] as the compound, how does the “Cytotoxicity on Vero cells ED50” value ([1]; Alamar Blue assay) read?
A: > 50 µM

Q: And the “Toxoplasma gondii (tachyzoites) ED50” value [2]?
A: 7.5 ± 0.8 µM

Q: Which “Cytotoxicity on Vero cells ED50” value ([1]; Alamar Blue assay) does the source give for `N#CSCCOc1cccc(Oc2ccccc2)c1` [Compound 36, 3-Phenoxyphenoxyethyl Thiocyanate] here?
A: > 50 µM

Q: For `COc1ccc(Oc2cccc(OCCSC#N)c2)cc1` [Compound 37, 3-(4-Methoxyphenoxy)phenoxyethyl Thiocyanate], which “Cytotoxicity on Vero cells ED50” value ([1]; Alamar Blue assay) is on record?
A: > 50 µM

Q: What does the source list for `N#CSCCOc1ccc(Oc2ccccc2)cc1` [WC-9, 4-Phenoxyphenoxyethyl thiocyanate]?
A: Cytotoxicity on Vero cells ED50 ([1]; African green monkey): > 50 µM; depletion of parasite endogenous sterols [3]: almost complete disappearance of the parasite sterols; IC50 against T. cruzi amastigotes [4]: low nanomolar range; effect on parasitemia in murine models of Chagas disease [5]: able to impair parasitemia
